Measured values as given in ChEMBL document CHEMBL1671656, “Light-microscopic immunocytochemistry for gentamicin and its use for studying uptake of the drug in kidney” (Antimicrob Agents Chemother, 2009).

What was measured:
Assay type in all cases: ADME, organism-based
Design in all cases: dose 16 mg/kg, route intravenous
Conditions in all cases: in vivo; call rule not given here
[1] = Drug uptake in Wistar rat kidney proximal tubule S2 obtained after tissue digestion with 0.04% protease digestion for 2 hrs mins at 4 or 16 mg/kg, iv after 12 hrs post dose by light-microscopic immunocytochemistry
Summary of the method: (§1)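 Male Wistar rats (200–250 g) received a single tail-vein gentamicin dose (3 per time group), with saline-injected rats as controls. Under pentobarbital, rats were perfused with PBS, then 2% glutaraldehyde in 10 mM phosphate (pH 7.2), and kidneys postfixed overnight at 4°C. Paraffin sections (5 μm) were treated with 6% H₂O₂, 1.0% NaBH₄ and 1 N HCl, then protease at 30°C. Staining used rabbit anti-GM serum 1:5,000 (overnight, 4°C), then HRP anti-rabbit IgG with DAB.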

[2] = Drug uptake in Wistar rat kidney proximal tubule S1 obtained after tissue digestion with 0.04% protease digestion for 2 hrs mins at 4 or 16 mg/kg, iv after 12 hrs post dose by light-microscopic immunocytochemistry; summary of the method: as §1
[3] = Drug uptake in Wistar rat kidney proximal tubule […] cells obtained after tissue digestion with 0.04% protease digestion for 15 mins at 4 or 16 mg/kg, iv after 12 hrs post dose by light-microscopic immunocytochemistry; summary of the method: as §1
[4] = Drug uptake in Wistar rat kidney collecting duct cells obtained after tissue digestion with 0.04% protease digestion for 15 mins at 4 or 16 mg/kg, iv after 12 hrs post dose by light-microscopic immunocytochemistry; summary of the method: as §1
[5] = Drug uptake in cytoplasm of Wistar rat kidney distal tubule cells obtained after tissue digestion with 0.04% protease digestion for 15 mins at 4 or 16 mg/kg, iv after 12 hrs post dose by light-microscopic immunocytochemistry; summary of the method: as §1
[6] = Drug uptake in Wistar rat Kidney endothelium cells obtained after tissue digestion with 0.04% protease digestion for 2 hrs mins at 4 or 16 mg/kg, iv after 1 hrs post dose by light-microscopic immunocytochemistry; summary of the method: as §1
[7] = Drug uptake in Wistar rat Kidney endothelium cells obtained after tissue digestion with 0.04% protease digestion for 15 mins to 60 mins at 4 or 16 mg/kg, iv after 1 hrs post dose by light-microscopic immunocytochemistry; summary of the method: as §1
[8] = Drug uptake in Wistar rat Kidney endothelium cells obtained after tissue digestion with 0.04% protease digestion for 15 mins to 2 hrs mins at 4 or 16 mg/kg, iv after 12 hrs post dose by light-microscopic immunocytochemistry; summary of the method: as §1
[9] = Drug uptake in Wistar rat Kidney glomeruli cells obtained after tissue digestion with 0.04% protease digestion for 15 mins to 2 hrs mins at 4 or 16 mg/kg, iv after 12 hrs post dose by light-microscopic immunocytochemistry; summary of the method: as §1
[10] = Drug uptake in Wistar rat Kidney Henle's loop cells obtained after tissue digestion with 0.04% protease digestion for 15 mins to 2 hrs mins at 4 or 16 mg/kg, iv after 12 hrs post dose by light-microscopic immunocytochemistry; summary of the method: as §1
[11] = Drug uptake in Wistar rat kidney collecting duct cells obtained after tissue digestion with 0.04% protease digestion for 30 mins at 4 or 16 mg/kg, iv after 12 hrs post dose by light-microscopic immunocytochemistry; summary of the method: as §1
[12] = Drug uptake in Wistar rat kidney collecting duct cells obtained after tissue digestion with 0.04% protease digestion for 2 hrs at 4 or 16 mg/kg, iv after 12 hrs post dose by light-microscopic immunocytochemistry; summary of the method: as §1
[13] = Drug uptake in cytoplasm of Wistar rat kidney distal tubule cells obtained after tissue digestion with 0.04% protease digestion for 2 hrs at 4 or 16 mg/kg, iv after 12 hrs post dose by light-microscopic immunocytochemistry; summary of the method: as §1
[14] = Drug uptake in nuclei of Wistar rat kidney distal tubule cells obtained after tissue digestion with 0.04% protease digestion for 15 mins at 4 or 16 mg/kg, iv after 12 hrs post dose by light-microscopic immunocytochemistry; summary of the method: as §1

For GENTAMICIN, the Drug uptake [1] was “Active”, the Drug uptake [2] was “Active” and the Drug uptake [3] was “Not Active”. The Drug uptake [4] was “Active”, the Drug uptake [5] was “Active” and the Drug uptake [6] was “Not Active”. The Drug uptake [7] was “Active”, the Drug uptake [8] was “Not Active” and the Drug uptake [9] was “Not Active”. The Drug uptake [10] was “Not Active”, the Drug uptake [11] was “Active” and the Drug uptake [12] was “Not Active”. The Drug uptake [13] was “Not Active” and the Drug uptake [14] was “Active”.
